High-throughput results (PubChem)
T cruzi inh – inhibitors of intracellular T. cruzi growth, primary screen, luminescence, NIH3T3 host cells | T. cruzi beta-gal in NIH3T3, 90 h | inhibition, % (no concentration beside the values) | hit rate 1.4% among 300,000;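 active = mean inhibition across valid replicates above about 55%, limit read from the data; inconclusive = mean below that limit but half or more replicates reach it; inactive = mean below it, under half of replicates reach it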;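 also: signal also drops with host cell toxicity which is not excluded here; 0% = plate median of DMSO wells and 100% = zero luminescence signal; higher percent means less beta-gal luminescence so fewer parasites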
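compound dosing = single 50 nL compound addition per well in DMSO | material = NIH/3T3 host cells with β-galactosidase reporter T. cruzi | input = 5,000 host fibroblasts per well | timing = ≥90 h infection period, 3 h prior cell attachment | read-out basis = percent inhibition of parasite-derived β-gal signal | detection = GalScreen β-gal luminescence, detergent lysis, 60 min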
CSC inhib – cancer stem cell viability inhibitors, primary screen, luminescence; inhibition, % at 7.5 µM; cancer stem cell-like cells viability; hit rate 1.1% among 300,000; in the data active = inhibition above about 75%; inconclusive = no clear call, values can overlap the other calls; tested in HMLE shEcad cells
L major viab – Leishmania major promastigote growth inhibition, primary screen. inhibition, % at 10 µM. Leishmania major promastigotes, resazurin fluorescence viability. hit rate 9% among 200,000; in the data active = inhibition above about 50%;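 also: promastigotes grown with compound for 44 hours at 28 °C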
Mdm2 MdmX PPI – inhibitors of human Mdm2-MdmX association, primary screen, cell-based, luminescence, split luciferase, SaOS-2, uHTS. Protein Mdm4 (Homo sapiens) + E3 ubiquitin-protein ligase Mdm2 (Homo sapiens), …. SaOS-2 split-luciferase Mdm2/MdmX complementation. hit rate 3% among 330,000. inhibition, % at 8 µM;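 active = inhibition of at least 50% at 8 µM in the primary screen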
Target sequence (O15151 whole entry, looked up): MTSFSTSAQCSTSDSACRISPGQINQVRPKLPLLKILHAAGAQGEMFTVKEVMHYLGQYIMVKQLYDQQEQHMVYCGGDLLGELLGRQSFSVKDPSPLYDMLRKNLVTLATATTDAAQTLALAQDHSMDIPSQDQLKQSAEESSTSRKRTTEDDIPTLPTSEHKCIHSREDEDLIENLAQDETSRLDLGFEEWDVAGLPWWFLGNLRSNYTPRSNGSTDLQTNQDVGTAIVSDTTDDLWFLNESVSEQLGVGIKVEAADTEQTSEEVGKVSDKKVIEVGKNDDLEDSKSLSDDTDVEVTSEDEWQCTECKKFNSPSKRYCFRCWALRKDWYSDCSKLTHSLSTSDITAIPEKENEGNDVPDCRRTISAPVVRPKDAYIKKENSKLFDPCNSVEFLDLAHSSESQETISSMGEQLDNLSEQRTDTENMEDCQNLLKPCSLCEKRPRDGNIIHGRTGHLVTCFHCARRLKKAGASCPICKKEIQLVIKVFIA
Target sequence (Q00987 whole entry, looked up): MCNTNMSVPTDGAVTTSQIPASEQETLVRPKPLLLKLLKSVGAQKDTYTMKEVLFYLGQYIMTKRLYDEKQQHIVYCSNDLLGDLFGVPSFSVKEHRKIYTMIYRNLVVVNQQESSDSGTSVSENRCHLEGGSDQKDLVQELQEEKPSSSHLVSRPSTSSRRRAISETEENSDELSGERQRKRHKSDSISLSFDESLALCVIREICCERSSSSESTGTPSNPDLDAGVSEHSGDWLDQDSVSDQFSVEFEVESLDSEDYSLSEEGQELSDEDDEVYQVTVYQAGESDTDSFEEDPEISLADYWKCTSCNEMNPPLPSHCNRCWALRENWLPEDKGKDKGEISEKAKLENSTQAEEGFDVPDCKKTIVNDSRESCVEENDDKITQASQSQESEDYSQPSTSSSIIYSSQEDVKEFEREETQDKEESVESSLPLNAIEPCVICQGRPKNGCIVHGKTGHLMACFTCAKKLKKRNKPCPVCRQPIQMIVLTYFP
SKKanGAS inh – S. pyogenes SKKanGAS growth inhibitors in kanamycin, primary screen, streptokinase expression inhibitor project, SKKanGAS strain, BacTiter-Glo luminescence; 6 h; inhibition, % at 7.5 µM; hit rate 1.3% among 300,000;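 active = mean replicate score, as percent of positive control median, at least 50; inconclusive = mean below 50 but one replicate at or above 50; inactive = mean and every replicate below 50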;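 also: strain carries kanamycin resistance gene driven by streptokinase promoter and grows in 40 µg/ml kanamycin; loss of luminescence reflects streptokinase promoter inhibition or plain growth inhibition; 0% = median of DMSO wells and 100% = positive control at its reference dose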
Beta cell apopt – inhibitors of cytokine-induced beta cell apoptosis, primary screen, luminescence. INS-1E cytokine-induced death, ATP luminescence, 48 h; percent of positive-control rescue, neutral wells zero. protection from apoptosis, % (no concentration beside the values). hit rate 0.8% among 300,000. AID 435005, 2010;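 active = Every replicate reaches about 75%, or at least half do and their mean reaches it too, limit read from the data; inconclusive = At least half of replicates reach the limit but their mean does not; inactive = Under half of replicates reach the limit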;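 also: 0% = cytokine-treated negative control wells and 100% = positive control rescue; higher means more ATP so stronger rescue from cytokine killing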
Mdm2-MdmX conf – Mdm2-MdmX complex disruptors, retested hits, confirmation, luminescence, single concentration. shares compounds with Mdm2 MdmX PPI. Mdm2-MdmX binding, luminescent assay. inhibition, % at 8 µM. hit rate 55% among 10,000; in the data active = inhibition above about 40%
FLuc counter – full-length luciferase signal inhibition, confirmation, counter-screen for Mdm2/MdmX interaction inhibitor project, cell-based, single concentration, SaOS-2; hit rate 77% among 6,200; shares compounds with Mdm2 MdmX PPI; SaOS-2 full-length luciferase counterscreen, luminescence; AID 504607, 2011; inhibition, % at 8 µM;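 active = mean inhibition at 8 µM reaching about 37%, which flags the compound as non-specific, limit read from the data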;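 also: p53-null SaOS-2 cells with luciferase driven by a doxycycline-inducible promoter; compound on cells about two nights before reading with doxycycline added after day one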
* = called active by the depositor. Most compounds without a hit are left out; they make up all but 9.4% or so of the library.

`Cc1ccc(S(=O)(=O)NCCC(=O)N2CC(C)OC(C)C2)cc1C` (centres undefined) gave T cruzi inh -5, CSC inhib 4, Mdm2 MdmX PPI 13, SKKanGAS inh -1 and Beta cell apopt -1.
Screening O=C1CC[C@@]23CCCN2C(=O)CCCC3C1 (some centres undefined) returned Mdm2 MdmX PPI -8.
Cc1c(NC(=O)c2cc(-c3cccs3)nc3ccccc23)c(=O)n(-c2ccccc2)n1C was read as T cruzi inh -46, CSC inhib 22, L major viab -2, Mdm2 MdmX PPI 57*, SKKanGAS inh 7, Beta cell apopt 5 and Mdm2-MdmX conf 37.
Screening CCOc1ccc(OCC)c(NC(=O)CN2CCN(c3cccc(C)c3)C(C)C2)c1 (centres undefined) returned T cruzi inh 44, CSC inhib -16, L major viab 3, Mdm2 MdmX PPI 53*, SKKanGAS inh 22, Beta cell apopt 18, Mdm2-MdmX conf 64* and FLuc counter 46*.
`O=C(CSc1cccc[n+]1[O-])NC1CCCCC1` gave CSC inhib -28, Mdm2 MdmX PPI 21 and Beta cell apopt 0.
Screening CCn1cc(S(=O)(=O)NC(C)c2cc(OC)ccc2OC)cn1 (centres undefined) returned T cruzi inh -5, CSC inhib -2, Mdm2 MdmX PPI 10, SKKanGAS inh 0 and Beta cell apopt -9.
`CCOC(=O)Nc1sc(C)nc1-c1ccccc1` gave T cruzi inh -21, CSC inhib 8, L major viab 0, Mdm2 MdmX PPI 14, SKKanGAS inh -8 and Beta cell apopt -14.
For O=C(NNC(=O)c1cc2cc3ccccc3nc2s1)c1cccc(Cl)c1 the results were T cruzi inh 5, CSC inhib -3, L major viab -8, Mdm2 MdmX PPI 57*, SKKanGAS inh 13, Beta cell apopt -2, Mdm2-MdmX conf 36 and FLuc counter 109*.
Screening CCOc1ccc(OCc2cccc(C(=O)N3CCCC3)c2)cc1 returned T cruzi inh 4, CSC inhib -12, L major viab -9, Mdm2 MdmX PPI 11, SKKanGAS inh -7 and Beta cell apopt 3.
`COc1ccc(-n2cc(CNCCN3CCOC3=O)c(-c3ccccc3Cl)n2)cc1` gave T cruzi inh -9, CSC inhib -9, Mdm2 MdmX PPI 15, SKKanGAS inh -4 and Beta cell apopt 2.
For COc1ccc(CCNC(=O)c2cc(-c3ccccc3)c(N3CCOCC3)s2)cc1OC the results were T cruzi inh 44, CSC inhib 36, Mdm2 MdmX PPI 24, SKKanGAS inh 5 and Beta cell apopt -10.
For COC(=O)CC1NCCc2cc(OC)c(OC)cc21 (centres undefined) the results were T cruzi inh 16, L major viab -8, Mdm2 MdmX PPI 7, SKKanGAS inh 10 and Beta cell apopt -4.
For CCc1nn2c(=O)c(S(=O)(=O)Nc3ccc(C(C)C)cc3)c(C)nc2s1 the results were CSC inhib 18, Mdm2 MdmX PPI 23 and Beta cell apopt -10.
`COc1cc2c(c(OC)c1OC)-c1ccc(N(C)CC(OC)OC)c(=O)cc1[C@@H](NC(C)=O)CC2` gave T cruzi inh 18, CSC inhib 75*, Mdm2 MdmX PPI 68*, SKKanGAS inh 2, Beta cell apopt 30, Mdm2-MdmX conf 63* and FLuc counter 132*.
`COc1ccc(-c2cc(-c3ccc(O)cc3)nc(N)c2C#N)cc1` gave T cruzi inh -1, CSC inhib 20, Mdm2 MdmX PPI 62*, SKKanGAS inh -2 and Mdm2-MdmX conf 24.
Screening Cn1cccc1/C=N/NC(=O)c1sc2cc(Cl)ccc2c1Cl returned T cruzi inh -11, CSC inhib -3, L major viab -6, Mdm2 MdmX PPI 73*, SKKanGAS inh 11, Beta cell apopt 42, Mdm2-MdmX conf 36 and FLuc counter 48*.
For Cc1ccccc1NC(=S)N/N=C1\CC(C)(C)Oc2ccc(O)cc21 the results were T cruzi inh -18, CSC inhib -11, L major viab 84*, Mdm2 MdmX PPI 51*, SKKanGAS inh 14, Beta cell apopt 12 and Mdm2-MdmX conf 6.
COc1cc(OC)c2c(-c3cccc(-c4ccc(N(C)C)cc4)c3)cc(=O)oc2c1 was read as Mdm2 MdmX PPI 67*, Mdm2-MdmX conf 56* and FLuc counter 103*.
`Cc1ccc2[nH]c(CN3CCC(CO)(CC4CCCCO4)CC3)c(C)c2c1` (centres undefined) gave T cruzi inh 32, CSC inhib 21, L major viab 34, Mdm2 MdmX PPI 53*, SKKanGAS inh -22, Beta cell apopt -3 and Mdm2-MdmX conf 30.
Screening Cc1cc(NC(=O)CSc2nnc3c(C)cc4c(C)ccc(C)c4n23)no1 returned T cruzi inh -41, CSC inhib 56, L major viab 2, Mdm2 MdmX PPI 66*, SKKanGAS inh -2, Beta cell apopt 10, Mdm2-MdmX conf 63* and FLuc counter 58*.
O=S(=O)(c1ccccc1OC(F)(F)F)N1CCN(c2ccnc3cc(Cl)ccc23)CC1 was read as T cruzi inh 47, CSC inhib 23, Mdm2 MdmX PPI 59*, SKKanGAS inh 9, Beta cell apopt 19 and Mdm2-MdmX conf 28.
For Cc1nc(C)c(C(=O)N/N=C/c2c[nH]c3ccccc23)s1 the results were T cruzi inh 10, CSC inhib 11, L major viab 4, Mdm2 MdmX PPI 18, SKKanGAS inh 8 and Beta cell apopt -9.
For COc1cccc(OCCCn2ccnc2)c1 the results were T cruzi inh 2, CSC inhib -16, Mdm2 MdmX PPI 27, SKKanGAS inh -7 and Beta cell apopt -4.
Screening C=CCOC(=O)C1=C[C@@H](c2coc3ccccc3c2=O)C[C@@H](OCCCCO)O1 returned T cruzi inh -1, CSC inhib -30, Mdm2 MdmX PPI 22, SKKanGAS inh 2 and Beta cell apopt 6.
